The text below walks through data of ChEMBL document CHEMBL4311931, “Controlling cellular distribution of drugs with permeability modifying moieties” (Medchemcomm, 2019).

Molecules are shown by their SMILES. pEC50, pIC50, pKi: −log10 of the molar value. Where only a bound is given, the exact number is not on record here.

Data set [1] deals with Bromodomain-containing protein 2 (Homo sapiens, UniProt P25440). The data set is described as follows: Inhibition of BRD2 (unknown origin) by TR-FRET assay. (In general: TR-FRET usually uses a lanthanide donor and a delayed reading to cut background.)
The target in data set [2] is Bromodomain-containing protein 3 (Homo sapiens, UniProt Q15059). Kind of data set: Inhibition of BRD3 (unknown origin) by TR-FRET assay.
In data set [3] the target is T1, Bromodomain-containing protein 4 (Homo sapiens, UniProt O60885). The data set is described as follows: Inhibition of BRD4 (unknown origin) by TR-FRET assay.
The target in data set [4] is T1, Bromodomain-containing protein 4. Kind of data set: Inhibition of BRD4 in human […] cells transfected with HPV-E2 assessed as transrepression of HPV-long control region by luciferase reporter assay. In kind it is cell-based.
Data set [5] in a line: Ratio of drug concentration in unbound HEK293 cell to media. The following applies: human. The format is ADME. In outline:
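In HEK293 cells, Kpuu combines compound binding (fu,HEK) with intracellular accumulation (Kp, cell-to-media concentration ratio). Values are the geometric mean of at least two duplicate runs.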

Data set [6] concerns the target T1, Bromodomain-containing protein 4. Kind of data set: Inhibition of BRD4 in human MX1 cells assessed as decrease in cell proliferation after 3 days by Celltiter-Glo assay relative to parent compound. In kind it is cell-based. The gist of the method:
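MX-1 breast cancer cells were treated for a 3-day proliferation assay and read out by CellTiter-Glo. Each EC50 is the geometric mean of at least two duplicate runs. The fold change is the ratio of the result to that of (+)-JQ1.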

Data set [7] has the same target. The data set is described as follows: Inhibition of BRD4 in luciferase expressing human […] cells transfected with HPV-E2 assessed as transrepression of HPV-long control region by luciferase reporter assay relative to parent compound. In outline:
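In-cell target engagement was read in an engineered H1299-derived luciferase reporter system. Each EC50 is the geometric mean of at least two duplicate runs. The fold change is the ratio to (+)-JQ1.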
(Reporter assays use an easily measured gene product as a stand-in for the process of interest.)

Data set [8] concerns the target T2, Nicotinamide phosphoribosyltransferase (Homo sapiens, UniProt P43490). Kind of data set: Displacement of fluorescent labelled OG488 from human full length FLAG-tagged NAMPT (1 to 491 residues) expressed in HEK293-6E cells in absence of PRPP by TR-FRET assay. The format is cell-based.
The target in data set [9] is T2, Nicotinamide phosphoribosyltransferase. Kind of data set: Displacement of fluorescent labelled OG488 from human full length FLAG-tagged NAMPT (1 to 491 residues) expressed in HEK293-6E cells in presence of PRPP by TR-FRET assay. The format is cell-based.
For another data set, the system named is PC-3. The data set is described as follows: Antiproliferative activity against human PC3 cells assessed as reduction in cell viability by Celltiter-Glo assay. The format is functional, cell-based. The gist of the method:
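PC3 cells from ATCC, authenticated by STR analysis. Viability was read by CellTiter-Glo, and cell EC50 is the geometric mean of at least two duplicate runs.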
In general terms: In ATP-based viability assays light output follows the ATP content of the culture.

Data set [10] in a line: Permeability of compound in 5% DMSO after 7 hrs by PAMPA. In kind it is ADME. The note with it: read-out: permeability.
Data set [11] concerns the target T3, Histamine H3 receptor (Homo sapiens, UniProt Q9Y5N1). The data set is described as follows: Displacement of [3H]Nalpha-methylhistamine from recombinant human histamine H3 receptor after 60 mins by scintillation counting method.
Data set [12] addresses T3, Histamine H3 receptor. Kind of data set: Agonist activity at human H3 receptor expressed in CHOK1 cells incubated for 10 mins by HTRF assay. The format is cell-based.
The target in data set [13] is T3, Histamine H3 receptor. Kind of data set: Antagonist activity at human H3 receptor expressed in CHOK1 cells incubated for 10 mins by HTRF assay. The format is cell-based.

T3 sequence (Q9Y5N1 whole entry): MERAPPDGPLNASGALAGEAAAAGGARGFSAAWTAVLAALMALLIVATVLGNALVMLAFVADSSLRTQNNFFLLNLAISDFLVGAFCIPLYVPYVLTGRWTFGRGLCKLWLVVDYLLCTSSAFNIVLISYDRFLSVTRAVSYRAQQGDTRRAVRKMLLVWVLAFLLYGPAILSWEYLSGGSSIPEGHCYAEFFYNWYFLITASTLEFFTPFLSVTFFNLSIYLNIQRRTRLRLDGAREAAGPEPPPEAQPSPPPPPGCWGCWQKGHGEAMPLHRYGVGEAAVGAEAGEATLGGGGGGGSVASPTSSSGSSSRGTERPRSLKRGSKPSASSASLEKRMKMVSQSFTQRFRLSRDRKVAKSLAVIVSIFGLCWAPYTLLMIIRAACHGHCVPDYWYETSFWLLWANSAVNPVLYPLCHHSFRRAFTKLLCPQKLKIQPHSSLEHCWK
Chain of Bromodomain-containing protein 3 (Q15059 whole entry): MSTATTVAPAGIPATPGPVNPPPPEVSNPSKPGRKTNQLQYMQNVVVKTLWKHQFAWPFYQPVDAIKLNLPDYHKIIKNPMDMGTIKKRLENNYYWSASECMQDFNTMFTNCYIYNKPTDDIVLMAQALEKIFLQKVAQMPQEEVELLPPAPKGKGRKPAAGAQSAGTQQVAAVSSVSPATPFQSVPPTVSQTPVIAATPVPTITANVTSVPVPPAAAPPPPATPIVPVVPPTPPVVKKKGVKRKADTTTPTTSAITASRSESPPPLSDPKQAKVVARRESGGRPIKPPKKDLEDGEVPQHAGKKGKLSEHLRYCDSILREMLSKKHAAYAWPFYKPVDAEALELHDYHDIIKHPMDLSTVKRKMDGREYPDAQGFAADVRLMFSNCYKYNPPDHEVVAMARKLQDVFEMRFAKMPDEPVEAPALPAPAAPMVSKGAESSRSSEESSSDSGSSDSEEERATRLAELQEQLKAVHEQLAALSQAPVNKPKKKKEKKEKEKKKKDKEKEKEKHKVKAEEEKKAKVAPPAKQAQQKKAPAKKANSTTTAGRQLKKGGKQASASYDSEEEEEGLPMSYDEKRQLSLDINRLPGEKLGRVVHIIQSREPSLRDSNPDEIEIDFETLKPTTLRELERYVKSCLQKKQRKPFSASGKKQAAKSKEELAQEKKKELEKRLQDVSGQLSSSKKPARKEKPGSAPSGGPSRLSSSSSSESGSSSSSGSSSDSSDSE
Chain of Bromodomain-containing protein 2 (P25440 whole entry): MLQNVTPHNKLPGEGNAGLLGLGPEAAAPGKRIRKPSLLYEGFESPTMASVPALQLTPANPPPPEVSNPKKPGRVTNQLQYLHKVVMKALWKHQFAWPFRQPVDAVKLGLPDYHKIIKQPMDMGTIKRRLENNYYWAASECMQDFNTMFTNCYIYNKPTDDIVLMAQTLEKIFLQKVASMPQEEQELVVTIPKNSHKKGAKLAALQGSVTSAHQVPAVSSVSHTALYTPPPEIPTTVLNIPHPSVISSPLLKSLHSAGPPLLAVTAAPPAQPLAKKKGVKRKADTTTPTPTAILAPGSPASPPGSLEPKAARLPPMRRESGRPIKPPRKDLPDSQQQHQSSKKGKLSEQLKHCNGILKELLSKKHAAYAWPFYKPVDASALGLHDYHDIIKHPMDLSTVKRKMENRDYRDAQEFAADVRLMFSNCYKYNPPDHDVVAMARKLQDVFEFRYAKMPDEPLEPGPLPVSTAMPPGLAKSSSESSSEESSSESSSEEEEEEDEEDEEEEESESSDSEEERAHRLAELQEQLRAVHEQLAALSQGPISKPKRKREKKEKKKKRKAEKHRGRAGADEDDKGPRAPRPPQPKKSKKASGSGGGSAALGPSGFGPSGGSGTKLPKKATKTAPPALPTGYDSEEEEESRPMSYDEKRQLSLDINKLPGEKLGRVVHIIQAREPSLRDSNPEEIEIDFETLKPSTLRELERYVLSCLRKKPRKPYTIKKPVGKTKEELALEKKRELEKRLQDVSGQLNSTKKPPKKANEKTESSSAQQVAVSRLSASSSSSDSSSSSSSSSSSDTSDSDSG
T2 sequence (P43490 whole entry, the tested form may be a part): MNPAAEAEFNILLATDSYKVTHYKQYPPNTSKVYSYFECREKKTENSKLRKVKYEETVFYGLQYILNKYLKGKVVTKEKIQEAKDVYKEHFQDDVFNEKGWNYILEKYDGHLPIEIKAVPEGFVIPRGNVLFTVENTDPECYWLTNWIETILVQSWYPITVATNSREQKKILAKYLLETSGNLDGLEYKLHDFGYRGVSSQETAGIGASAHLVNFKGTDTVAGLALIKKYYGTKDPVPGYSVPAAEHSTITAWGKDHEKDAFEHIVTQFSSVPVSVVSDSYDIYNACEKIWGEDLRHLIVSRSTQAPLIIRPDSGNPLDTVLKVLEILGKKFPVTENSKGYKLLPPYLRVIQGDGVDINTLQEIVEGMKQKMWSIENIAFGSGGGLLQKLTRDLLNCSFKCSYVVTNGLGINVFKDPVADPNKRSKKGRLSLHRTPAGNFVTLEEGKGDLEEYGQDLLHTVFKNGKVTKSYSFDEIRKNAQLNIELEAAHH

As a reminder, the pIC50 is −log10 of the IC50, conventionally taken in molar units. As usually defined, the pEC50 is −log10 of the EC50, conventionally taken in molar units. For `Cc1sc2c(c1C)C(c1ccc(Cl)cc1)=N[C@@H](CC(=O)NCCOCCOCCNC(=O)C1C(C(=O)O)C(C(=O)O)C1C(=O)O)c1nnc(C)n1-2` (some centres not stated), the pIC50 in data set [1] was 6.00; in data set [2], 6.34; in data set [3], below 5.00. Also, the pEC50 in data set [4] was below 5.00. Also, the Ratio in data set [5] was found to be 0.0359. The fold change (FC) in [6] and in [7] was above 50 each time.

For orientation: pKi means the Ki on a negative log10 scale, so that one unit is a factor of ten. `CC1(CCCCCC(=O)NCCOCCOCC(=O)NCc2cccc(C(=O)N3CCC(CCCCNC(=O)/C=C/c4cccnc4)CC3)c2)C(/C=C/C=C/C=C2/N(CCCS(=O)(=O)O)c3ccc(S(=O)(=O)O)cc3C2(C)C)=[N+](CCCS(=O)(=O)[O-])c2ccc(S(=O)(=O)O)cc21` (configuration not stated): the pKi in data set [8] was 6.85; in [9], 8.89. In addition, the pIC50 in the data set with PC-3 is 6.71.

Regarding `Cc1sc2c(c1C)C(c1ccc(Cl)cc1)=N[C@@H](CC(=O)NCCOCCOCCNC(=O)CS(=O)(=O)O)c1nnc(C)n1-2`, the pIC50 in data set [1] is 7.11; in data set [2], 7.11; in [3] it was below 5.00. The pEC50 in data set [4] is below 5.00. In addition, in data set [5], the Ratio worked out at 0.0219. The fold change (FC) in [6] and in data set [7] was above 50 in each case.

Consider `Cc1nn(CCOCCOCCNC(=O)CCCCCC2(C)C(/C=C/C=C/C=C3/N(CCCS(=O)(=O)O)c4ccc(S(=O)(=O)O)cc4C3(C)C)=[N+](CCCS(=O)(=O)[O-])c3ccc(S(=O)(=O)O)cc32)cc1-c1ccc2cc(CCN3CCC[C@H]3C)ccc2n1` (some centres not stated), for which the Papp at 7 h in data set [10] stood at 0.284 ×10⁻⁶ cm/s. Further, at Histamine H3 receptor [11], the pKi is 8.72. Besides, the pEC50 on Histamine H3 receptor [12] was 7.06. The pIC50 against Histamine H3 receptor [13] is 7.89.

For `Cc1nn(CCOCCOCCNC(=O)OC(C)(C)C)cc1-c1ccc2cc(CCN3CCC[C@H]3C)ccc2n1`, in [10], the Papp at 7 h worked out at 0.873 ×10⁻⁶ cm/s. Besides, the pKi on Histamine H3 receptor [11] was 8.82. The same molecule gave a pEC50 at Histamine H3 receptor [12] below 5.52. For the same molecule, the pIC50 against Histamine H3 receptor [13] is 7.39.

Turning to `Cc1sc2c(c1C)C(c1ccc(Cl)cc1)=N[C@@H](CC(=O)NCCOCCOCCNC(=O)CCCCCC1(C)C(/C=C/C=C/C=C3/N(CCCS(=O)(=O)O)c4ccc(S(=O)(=O)O)cc4C3(C)C)=[N+](CCCS(=O)(=O)[O-])c3ccc(S(=O)(=O)O)cc31)c1nnc(C)n1-2` (some centres not stated), the pIC50 in [1] is below 4.35; in [2], below 4.69; in data set [3], 5.04. Further, in data set [4], the pEC50 is below 5.00. Besides, the Ratio in data set [5] was found to be 0.0064. Further, the fold change (FC) in data set [6] and in data set [7] was above 50 in each case.

In the case of `NCc1cccc(C(=O)N2CCC(CCCCNC(=O)/C=C/c3cccnc3)CC2)c1`, the Papp at 7 h in [10] was 0.092 ×10⁻⁶ cm/s. Also, the results for the pKi in data set [8] and in data set [9] were 7.26 and 8.96, respectively. The pIC50 in the data set with PC-3 is 7.52.

In the case of `Cc1nn(CCOCCOCCNC(=O)CS(=O)(=O)O)cc1-c1ccc2cc(CCN3CCC[C@H]3C)ccc2n1`, the pKi at Histamine H3 receptor [11] was 8.25. Besides, the pEC50 on Histamine H3 receptor [12] is below 5.52. The molecule further gave a pIC50 against Histamine H3 receptor [13] of 7.35.

As for `CC(C)(C)OC(=O)NCCOCCOCC(=O)NCc1cccc(C(=O)N2CCC(CCCCNC(=O)/C=C/c3cccnc3)CC2)c1`, the Papp at 7 h in [10] is 1.2 ×10⁻⁶ cm/s. Moreover, the pKi was 7.85 in [8] and 9.70 in data set [9]. The pIC50 in the data set on PC-3 is 7.51.

In the case of `Cc1sc2c(c1C)C(c1ccc(Cl)cc1)=N[C@@H](CC(=O)NCCOCCOCCNC(=O)OC(C)(C)C)c1nnc(C)n1-2`, the values for the pIC50 in data set [1], in [2] and in data set [3] were 7.46, 7.38 and 6.28, respectively. Also, in data set [4], the pEC50 is 6.14. Also, the Papp at 7 h in data set [10] stood at 6.22 ×10⁻⁶ cm/s. Also, the Ratio in data set [5] came out at 0.168. The figures for the fold change (FC) in data set [6] and in data set [7] were 3.65 and 11.2, respectively.

Consider `O=C(/C=C/c1cccnc1)NCCCCC1CCN(C(=O)c2cccc(CNC(=O)COCCOCCNC(=O)CS(=O)(=O)O)c2)CC1`, for which the negative logarithm of the Ki (pKi) in data set [8] is 6.55; in data set [9], 8.10. For the same molecule, in the data set on PC-3, the pIC50 was 5.14.

As to `O=C(/C=C/c1cccnc1)NCCCCC1CCN(C(=O)c2cccc(CNC(=O)COCCOCCNC(=O)C3C(C(=O)O)C(C(=O)O)C3C(=O)O)c2)CC1` (configuration not stated), the pKi in data set [8] is 6.44; in data set [9] it was 8.23. Also, in the data set with PC-3, the pIC50 is 5.14.

As to `Cc1nn(CCOCCOCCNC(=O)C2C(C(=O)O)C(C(=O)O)C2C(=O)O)cc1-c1ccc2cc(CCN3CCC[C@H]3C)ccc2n1` (some centres not stated), the Papp at 7 h in [10] stood at 0.0131 ×10⁻⁶ cm/s. Besides, the pKi at Histamine H3 receptor [11] is 7.60. The molecule also showed a pEC50 at Histamine H3 receptor [12] below 5.52. The pIC50 on Histamine H3 receptor [13] was 6.82.

With `Cc1sc2c(c1C)C(c1ccc(Cl)cc1)=N[C@@H](CC(=O)NCCOCCOCCN)c1nnc(C)n1-2`, the values for the pIC50 in [1], in data set [2] and in data set [3] were 7.80, 8.15 and 5.61, respectively. The pEC50 in data set [4] was 5.07. For the same molecule, in data set [10], the Papp at 7 h worked out at 0.0146 ×10⁻⁶ cm/s. Besides, the Ratio in data set [5] is reported as 0.0695. In addition, the fold change (FC) was 17.2 in [6] and above 50 in data set [7].

Consider `Cc1nn(CCOCCOCCN)cc1-c1ccc2cc(CCN3CCC[C@H]3C)ccc2n1`, for which the Papp at 7 h in data set [10] was determined as 0.0246 ×10⁻⁶ cm/s. Also, at Histamine H3 receptor [11], the pKi is 9.15. Also, the negative-log EC50 (pEC50) on Histamine H3 receptor [12] was below 5.52. This molecule showed a pIC50 against Histamine H3 receptor [13] of 9.00.

With `NCCOCCOCC(=O)NCc1cccc(C(=O)N2CCC(CCCCNC(=O)/C=C/c3cccnc3)CC2)c1`, the Papp at 7 h in data set [10] was 0.016 ×10⁻⁶ cm/s. Further, the pKi in data set [8] is 7.22; in data set [9], 8.72. Moreover, the pIC50 in the data set on PC-3 was 6.53.
